# “And” between values parts separate entries of the source, which are not always exact repeats. Equal entries are not always repeated.
# Target: T1, GVIA iPLA2 (Homo sapiens, UniProt O60733)
# T1 sequence (O60733 1-806): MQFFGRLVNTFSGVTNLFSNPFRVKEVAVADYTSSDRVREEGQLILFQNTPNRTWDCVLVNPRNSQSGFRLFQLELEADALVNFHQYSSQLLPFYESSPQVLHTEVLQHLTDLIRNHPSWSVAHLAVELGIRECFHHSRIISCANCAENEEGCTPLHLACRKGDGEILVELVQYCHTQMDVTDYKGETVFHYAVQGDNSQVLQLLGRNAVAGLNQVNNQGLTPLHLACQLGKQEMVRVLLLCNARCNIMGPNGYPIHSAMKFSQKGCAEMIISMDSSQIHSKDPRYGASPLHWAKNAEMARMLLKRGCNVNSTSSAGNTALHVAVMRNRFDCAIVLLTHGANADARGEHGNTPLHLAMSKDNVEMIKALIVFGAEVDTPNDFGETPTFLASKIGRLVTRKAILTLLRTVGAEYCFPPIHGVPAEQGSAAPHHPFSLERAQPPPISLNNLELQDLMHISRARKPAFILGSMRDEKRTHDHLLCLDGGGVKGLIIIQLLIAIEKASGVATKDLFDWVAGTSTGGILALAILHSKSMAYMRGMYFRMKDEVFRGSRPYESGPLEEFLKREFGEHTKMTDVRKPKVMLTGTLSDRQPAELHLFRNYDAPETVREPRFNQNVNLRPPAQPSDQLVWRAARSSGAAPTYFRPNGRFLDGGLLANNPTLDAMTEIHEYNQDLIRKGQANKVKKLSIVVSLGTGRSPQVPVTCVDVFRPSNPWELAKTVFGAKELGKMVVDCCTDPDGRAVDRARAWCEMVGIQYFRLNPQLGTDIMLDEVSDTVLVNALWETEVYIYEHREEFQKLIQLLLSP
# Test: In vitro GVIA iPLA2 inhibition, mixed micellar modified Dole assay
# Assay type: biochemical
# Details: mole fraction of inhibitor in total substrate interface required to inhibit the enzyme by 50%; mixed micelles
# Method in brief: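 Human GVIA iPLA2 on Triton X-100 mixed micelles, either 400 μM Triton X-100/99 μM DPPC/1.5 μM 14C-DPPC in 200 mM HEPES pH 7.0, 1 mM ATP, 2 mM DTT, 0.1 mg/ml BSA, or 400 μM Triton/98.3 μM PAPC/1.7 μM 14C-PAPC in 100 mM HEPES pH 7.5, 2 mM ATP, 4 mM DTT. XI(50) obtained when screening inhibition exceeded 90%: 7 points (typically 0.005–0.091 mole fraction), linear or one-site hyperbola (BMAX = 100) fit.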
row,SMILES,GVIA iPLA2 XI(50)
1,"CCCCCCCCCCCCCCC(=O)C(=O)N[C@H](C(=O)NCC(=O)OC(C)(C)C)C(C)C [Compound 8b, (S)-tert-Butyl 2-(3-methyl-2-(2-oxohexadecanamido)butanamido)acetate]",0.044 ± 0.025 mole fraction
2,"CCCCCCCCCCCCCCC(=O)C(=O)N[C@@H](CCCC)C(=O)NCC(=O)OC(C)(C)C [Compound 8a, (S)-tert-Butyl 2-(2-(2-oxohexadecanamido)hexanamido)acetate]",0.011 mole fraction and 0.011 ± 0.001 mole fraction
3,"CCCCCCCCCCCCCCC(=O)C(=O)N[C@@H](CCCC)C(=O)NCC(=O)OCC [Compound 4c, (S)-Ethyl 2-(2-(2-oxohexadecanamido)hexanamido)acetate]",0.020 mole fraction and 0.020 ± 0.002 mole fraction
4,"CCCCCCCCCCCCCCC(=O)C(=O)N[C@@H](CCCC)C(=O)NCC(=O)OC [Compound 4a, (S)-Methyl 2-(2-(2-oxohexadecanamido)hexanamido)acetate]",0.045 ± 0.018 mole fraction
5,"CCCCCCCCCCCCCCC(=O)C(=O)N[C@@H](CCCC)COCC(=O)OCC [Compound 13, (S)-Ethyl 2-(2-(2-oxohexadecanamido)hexyloxy)acetate]",0.017 mole fraction and 0.017 ± 0.002 mole fraction

# — PMC2695835 (Bioorganic & medicinal chemistry, 2009)
